The values that follow come from ChEMBL document CHEMBL1122147, “N,N'-Dialkyl-1,2-bis(hydroxyphenyl)ethylenediamines and N,N-dialkyl-4,5-bis(4-hydroxyphenyl)imidazolidines: syntheses and evaluation of their mammary tumor inhibiting activity” (1982).

In assay [1] the test system is Rattus norvegicus. The assay can be described thus: Inhibition of the DMBA-induced mammary carcinoma in 8 rats at 15 mg/kg dose; not significant. In kind it is functional. In a few lines:
(§1)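 Established DMBA-induced mammary carcinoma, Sprague-Dawley rats; compound in arachis oil sc three times weekly (Mon, Wed, Fri). Starting tumor area above 140 mm² per animal; percent increase of tumor area after 28 days of therapy, mean values; significance by Wilcoxon-Mann-Whitney U test.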

Assay [2] concerns the target T1, Estrogen receptor (Mus musculus) (UniProt O08537+P19785). In words: Binding affinity for murine Estrogen receptor. In kind it is protein assay.
Assay [3] has as its system Rattus norvegicus. The assay can be described thus: Inhibition of the DMBA-induced mammary carcinoma in 11 rats at 25 mg/kg dose; not significant. Format: functional. In a few lines: as §1
Assay [4] has as its target T1, Estrogen receptor (Mus musculus). In words: (§2) Binding affinity for murine Estrogen receptor; No affinity. Format: protein assay.
Assay [5] shares this target. Described as §2. In kind it is protein assay. This is another data set of the same source.
Assay [6] relates to MCF7. The assay can be described thus: Incorporation of [3H]thymidine into estrogen-responsive MCF-7 human breast tumor cells at 10e-5 M. In kind it is functional. The procedure, abridged:
(§3)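 MCF-7 cells plated in medium with 10% FCS, switched next day to 5% dextran-charcoal-stripped calf serum, medium renewed every 72 h. At ~60% confluence compounds added in ethanol (0.1% final), 60 h incubation; 1 μCi [3H]thymidine per well for last 2 h. Acid (10% Cl3AcOH)-precipitable counts from sonicate, dpm/dish, mean of six dishes ± SD.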

For assay [7], the system named is MCF7. In words: Incorporation of [3H]thymidine into estrogen-responsive MCF-7 human breast tumor cells at 10e-8 M with hexestrol; dpm/dish. Format: functional. In a few lines: as §3
Assay [8] relates to MCF7. In words: Incorporation of [3H]thymidine into estrogen-responsive MCF-7 human breast tumor cells at 10e-5 M; dpm/dish. Format: functional. The procedure, abridged: as §3
Assay [9] deals with MCF7. In words: Incorporation of [3H]thymidine into estrogen-responsive MCF-7 human breast tumor cells at 10e-8 M with hexestrol. In kind it is functional. In a few lines: as §3
In assay [10] the target is T1, Estrogen receptor (Mus musculus). In words: In vitro inhibition of murine Estrogen receptor. The following applies: concentration not given here. In kind it is protein assay. More on the design: concentration or dose not given beside the values.
Assay [11] is filed under the species Rattus norvegicus. In words: Dehydrogenase activity in regressing DMBA-induced mammary tumor in rats. Format: functional. In a few lines:
(§4)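 DMBA-induced rat mammary tumors, growing versus regressing, assayed for glucose-6-phosphate plus 6-phosphogluconate dehydrogenase and p-nitrophenylphosphatase activities (μM/mL); mean ± SD, growing vs regressing compared by Student's t test.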

The species entered for assay [12] is Rattus norvegicus. In words: Dehydrogenase activity in proliferating DMBA-induced mammary tumor in rats. In kind it is functional. The procedure, abridged: as §4
The subject of assay [13] is Rattus norvegicus. In words: Inhibition of the DMBA-induced mammary carcinoma in 10 rats at 20 mg/kg dose. Format: functional. In a few lines: as §1
For assay [14], the species on record is Rattus norvegicus. In words: p-Nitrophenylphosphatase activity in regressing DMBA-induced mammary tumor in rats; not significant. In kind it is functional. The procedure, abridged: as §4
The species entered for assay [15] is Rattus norvegicus. The assay can be described thus: p-Nitrophenylphosphatase activity in proliferating DMBA-induced mammary tumor in rats. Format: functional. The procedure, abridged: as §4
Assay [16] has as its system MCF7. The assay can be described thus: Incorporation of [3H]thymidine into estrogen-responsive MCF-7 human breast tumor cells at 10e-8 M concentration with hexestrol; dpm/dish. Format: functional. In a few lines:
as §3

Each structure is given as a SMILES string. Calls of active or inactive are those of the source. The calls are words filed in the database; no cut-off is given here.

T1 sequence (O08537 whole entry, looked up): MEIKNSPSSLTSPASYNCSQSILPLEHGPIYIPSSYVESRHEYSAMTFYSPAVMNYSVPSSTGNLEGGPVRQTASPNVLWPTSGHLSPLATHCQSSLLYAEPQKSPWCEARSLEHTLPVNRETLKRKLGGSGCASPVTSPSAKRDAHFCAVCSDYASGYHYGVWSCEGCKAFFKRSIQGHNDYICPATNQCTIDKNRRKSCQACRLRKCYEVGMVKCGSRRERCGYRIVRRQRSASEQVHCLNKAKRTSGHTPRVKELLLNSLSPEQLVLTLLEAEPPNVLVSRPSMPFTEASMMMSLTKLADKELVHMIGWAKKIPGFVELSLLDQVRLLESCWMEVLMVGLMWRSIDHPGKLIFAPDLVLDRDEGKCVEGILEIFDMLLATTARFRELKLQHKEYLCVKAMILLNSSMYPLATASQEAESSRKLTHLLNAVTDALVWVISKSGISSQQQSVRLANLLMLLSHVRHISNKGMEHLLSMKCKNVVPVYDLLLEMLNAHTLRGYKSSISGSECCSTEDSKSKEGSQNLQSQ
T1 sequence (P19785 whole entry, looked up): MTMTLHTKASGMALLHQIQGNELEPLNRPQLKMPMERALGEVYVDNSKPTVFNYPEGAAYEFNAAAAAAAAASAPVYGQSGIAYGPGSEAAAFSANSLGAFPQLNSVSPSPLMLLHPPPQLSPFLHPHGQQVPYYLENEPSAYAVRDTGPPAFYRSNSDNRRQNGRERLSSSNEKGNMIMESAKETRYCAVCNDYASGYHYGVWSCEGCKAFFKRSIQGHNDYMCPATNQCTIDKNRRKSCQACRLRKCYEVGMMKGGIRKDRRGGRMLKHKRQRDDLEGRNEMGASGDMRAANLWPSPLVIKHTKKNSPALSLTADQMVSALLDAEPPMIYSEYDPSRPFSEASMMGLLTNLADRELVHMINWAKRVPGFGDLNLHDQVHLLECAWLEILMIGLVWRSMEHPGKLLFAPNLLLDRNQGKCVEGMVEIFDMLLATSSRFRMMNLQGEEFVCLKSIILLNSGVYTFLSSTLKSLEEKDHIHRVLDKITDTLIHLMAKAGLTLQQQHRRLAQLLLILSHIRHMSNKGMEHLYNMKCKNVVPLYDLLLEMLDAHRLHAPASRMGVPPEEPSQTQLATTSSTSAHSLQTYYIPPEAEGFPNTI

In the case of `CCCCNC(c1ccc(O)cc1)C(NCCCC)c1ccc(O)cc1.Cl.Cl` (stereo not given), the Increase in the assay on Rattus norvegicus [1] worked out at 475%. In turn, `CCCCCCNC(c1ccc(O)cc1)C(NCCCCCC)c1ccc(O)cc1.Cl.Cl` (stereo not given) gave a Ka in assay [2] of 320000 M⁻¹. For the same compound, the Increase with Rattus norvegicus [3] amounted to 132%. In assay [2], `CC(C)NC(c1ccc(O)cc1)C(NC(C)C)c1ccc(O)cc1` (stereo not given) registered a Ka of 140000 M⁻¹. Consider `CCCCCCNC(c1ccc(OC)cc1)C(NCCCCCC)c1ccc(OC)cc1` (stereo not given), for which, in assay [4], the Ka result is “inactive”. Compound `CCCCCNC(c1ccc(O)cc1)C(NCCCCC)c1ccc(O)cc1` (stereo not given) showed a Ka in assay [2] of 2.2e+06 M⁻¹.

Turning to `CCCCCNC(c1ccc(OC)cc1)C(NCCCCC)c1ccc(OC)cc1` (stereo not given), the Ka entry in assay [5] is “inactive”.

`CCCCNC(c1ccc(OC)cc1)C(NCCCC)c1ccc(OC)cc1` (stereo not given): the Ka entry in assay [4] and in [5] was “inactive” each time. In assay [2], `CCCCNC(c1cccc(O)c1)C(NCCCC)c1cccc(O)c1` (stereo not given) registered a Ka of less than 10000 M⁻¹. `CCCCNC(c1cccc(OC)c1)C(NCCCC)c1cccc(OC)c1` (stereo not given): the Ka result in assay [4] was “inactive”. Consider `CCCCNC(c1ccccc1O)C(NCCCC)c1ccccc1O` (stereo not given), for which the Ka result in assay [2] was “inactive”.

Turning to `CCCCNC(c1ccccc1OC)C(NCCCC)c1ccccc1OC` (stereo not given), the Ka entry in assay [5] was “inactive”. Consider `CCCNC(c1ccc(O)cc1)C(NCCC)c1ccc(O)cc1` (stereo not given), for which the Ka in assay [2] was found to be 1.1e+06 M⁻¹. For the compound `CCCNC(c1ccc(OC)cc1)C(NCCC)c1ccc(OC)cc1` (stereo not given), in [4], the Ka result was “inactive”.

In assay [2], `CCNC(c1ccc(O)cc1)C(NCC)c1ccc(O)cc1` (stereo not given) returned a Ka of less than 10000 M⁻¹. Turning to `CCNC(c1ccc(OC)cc1)C(NCC)c1ccc(OC)cc1` (stereo not given), the Ka entry in assay [4] is “inactive”. Consider `CNC(c1ccc(O)cc1)C(NC)c1ccc(O)cc1` (stereo not given), for which, in assay [5], the Ka result is “inactive”.

As to `CNC(c1ccc(OC)cc1)C(NC)c1ccc(OC)cc1` (stereo not given), the Ka entry in assay [5] was “inactive”. In the case of `COc1ccc(C(NC(C)C)C(NC(C)C)c2ccc(OC)cc2)cc1` (stereo not given), the Ka entry in [4] is “inactive”. For the compound `CCCCNC(c1ccc(O)cc1)C(NCCCC)c1ccc(O)cc1.Cl.Cl` (racemic), the Activity is reported as 79% with MCF7 [6], 13942 with MCF7 [7], 10833 in the assay on MCF7 [8] and 101% in the assay on MCF7 [9]. Compound `CCCCN1CN(CCCC)C(c2ccc(O)cc2)C1c1ccc(O)cc1` (racemic) [listing 1 of 2 here] came in with an Increase in the assay with Rattus norvegicus [1] of 105%. As a reminder, the inhibition is the drop in the measured response relative to a control, in per cent. With `CCCCN1C(=S)N(CCCC)C(c2ccc(O)cc2)C1c1ccc(O)cc1` (racemic), in [10], the inhibition turned out to be 75%.

Compound `CCCCN1C(c2ccc(O)cc2)C(c2ccc(O)cc2)N(CCCC)C1c1ccc(O)cc1` (racemic) registered an inhibition in [10] of 48%.

In assay [10], `CCCCN1C(c2ccc(O)cc2)C(c2ccc(O)cc2)N(CCCC)C1c1ccccc1` (racemic) yielded an inhibition of 39%. Consider `CCCCN1CN(CCCC)C(c2ccc(O)cc2)C1c1ccc(O)cc1` (racemic) [listing 2 of 2 here], for which, in assay [10], the inhibition was determined as 70%. On to `CCCCNC(c1ccc(O)cc1)C(NCCCC)c1ccc(O)cc1` (racemic), for which, in [2], the Ka was 3.6e+06 M⁻¹. In assay [10], `CCCN1CN(CCC)C(c2ccc(O)cc2)C1c1ccc(O)cc1` (racemic) returned an inhibition of 66%. For the compound `CCCCNC(c1ccc(O)cc1)C(NCCCC)c1ccc(O)cc1.Cl.Cl` (single isomer, unassigned; (+)), the Activity in the assay listed under Rattus norvegicus [11] is on record as 101.8 uM ml-1; in the assay listed under Rattus norvegicus [12], 191.7 uM ml-1; in the assay filed under Rattus norvegicus [14], 48.4 uM ml-1; in the assay listed under Rattus norvegicus [15], 39.4 uM ml-1. The same compound displayed an Increase in the assay on Rattus norvegicus [13] of 112%. In turn, `CCCCN1CN(CCCC)C(c2ccc(O)cc2)C1c1ccc(O)cc1` (single isomer, unassigned; (+)) yielded an inhibition in [10] of 3%. For `CCCCNC(c1ccc(O)cc1)C(NCCCC)c1ccc(O)cc1` (single isomer, unassigned; (+)), the Ka in assay [5] was 2.1e+07 M⁻¹. For the compound `CCCCNC(c1ccc(O)cc1)C(NCCCC)c1ccc(O)cc1.Cl.Cl` (single isomer, unassigned; (-)), the Activity amounted to 121.3 uM ml-1 in the assay filed under Rattus norvegicus [11], 183.3 uM ml-1 in the assay filed under Rattus norvegicus [12], 44.9 uM ml-1 in the assay listed under Rattus norvegicus [14] and 42.8 uM ml-1 in the assay filed under Rattus norvegicus [15]. This compound also displayed an Increase in the assay on Rattus norvegicus [13] of 115%. In assay [5], `CCCCNC(c1ccc(O)cc1)C(NCCCC)c1ccc(O)cc1` (single isomer, unassigned; (-)) had a Ka of 700000 M⁻¹. Turning to `CCCCN1CN(CCCC)C(c2ccc(O)cc2)C1c1ccc(O)cc1` (stereo in doubt; 7c), the inhibition in assay [10] is 75%.

Turning to `CCCCN1CN(CCCC)C(c2ccc(O)cc2)C1c1ccc(O)cc1` (stereo in doubt; 7d), the inhibition in assay [10] stood at 0%. On to `CC[C@H](c1ccc(O)cc1)[C@@H](CC)c1ccc(O)cc1` [HEXESTROL], for which the figures for the Activity with MCF7 [16] and in the assay on MCF7 [9] were 16485 and 120%, respectively.

`CC/C(=C(\c1ccccc1)c1ccc(OCCN(C)C)cc1)c1ccccc1` [TAMOXIFEN]: the Activity in the assay with MCF7 [16] is given as 11225; in the assay with MCF7 [9], 82%.
